Results taken from publication PMC5132082 (Clinical Pharmacology in Drug Development, 2016).
Read-outs that look alike come from different tables or passages of the source. Marks after values point to notes of the source that are not given here.

What was measured:
[1] = cited from earlier work
[2] = cited from earlier work; remark: listed apart in the source
[3] = type: in vivo, human; details: for Tmax median difference (90%CI): Hodges-Lehmann estimate; for AUC0–∞ ratio of geometric means (90%CI) / CL/F ratio of geometric means (90%CI) / Cmax ratio of geometric means (90%CI) / Vz/F ratio of geometric means (90%CI): ANOVA; for t1/2 geometric mean difference: severely renal impaired vs healthy matched
[4] = moderate and severe hepatic impairment; cited from earlier work
Safety monitoring = type: in vivo, human; details: for subjects reporting AEs: single oral 30 mg
In short: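 Subjects were confined from the evening before dosing through the PK sampling period. Monitoring ran throughout the study and covered adverse events, complete physical examinations, vital signs, 12-lead ECGs, clinical laboratory safety tests and prior and concomitant medications. Follow-up safety visit 11‒18 days after dosing.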

[5] = population pharmacokinetic model built in a phase 3 study; cited from earlier work
[6] = cited from earlier work; remark: listed apart in the source
[7] = type: in vivo, human; details: M12
In short: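 Urine collected predose (≤60 min before dosing) and over 0‒8, 8‒24, 24‒48 and 48‒72 h postdose. M12 measured by achiral LC-MS/MS (LLOQ 5 ng/mL). Excreted amount = urine concentration × interval urine volume. Renal clearance = cumulative 72-h urinary M12 divided by plasma AUC0–72. Summarised descriptively by group.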

[8] = healthy subjects, single oral dose
[9] = apremilast, mild renal impaired/healthy matched
[10] = apremilast, moderate renal impaired/healthy matched
[11] = apremilast, moderate renal impairment group
[12] = apremilast, severe renal impaired/healthy matched
[13] = apremilast, severe renal impairment vs healthy matched
[14] = apremilast, subjects with severe renal impairment
[15] = M12, mild renal impaired/healthy matched
[16] = M12, moderate renal impaired/healthy matched
[17] = M12, severe renal impaired/healthy matched
[18] = M12, subjects with mild renal impairment
[19] = M12, subjects with moderate renal impairment
[20] = M12, subjects with severe renal impairment

In the case of `CCOc1cc(CC(=O)N[C@@H](CC(C)C)c2ccccc2N2CCCCC2)ccc1C(=O)O` [repaglinide], the “fraction of unchanged drug excreted through urine (fe)” value ([1]; healthy volunteers) is listed as less than 0.1% and the mean half-life increase ([1]; subjects with severe renal impairment, after 1 week of treatment) is listed as roughly 4 fold.

In the case of `CCOc1cc([C@@H](CS(C)(=O)=O)N2C(=O)c3cccc(NC(C)=O)c3C2=O)ccc1OC` [apremilast], the absolute bioavailability [2, 8] is listed as “≈ 73%”, the “given dose excreted in urine unchanged” value [2, 8] is listed as “≈ 3%” and the “Tmax median difference (90%CI)” value ([3]; apremilast, mild renal impaired vs healthy matched) is listed as 0.0 (‐1.00 to 1.00) P > .9999 h. The “AUC0–∞ ratio of geometric means (90%CI)” value [3, 9] was 85.9 (65.8–112.0) %, the “CL/F ratio of geometric means (90%CI)” value [3, 9] was 116.5 (89.3–151.9) % and the “Cmax ratio of geometric means (90%CI)” value [3, 9] was 106.2 (84.7–133.1) %. For the same molecule, the “Vz/F ratio of geometric means (90%CI)” value [3, 9] was 120.4 (92.2–157.2) %, the “Tmax median difference (90%CI)” value ([3]; apremilast, moderate renal impaired vs healthy matched) was 1.0 (‐0.50 to 2.50) P = .25 h and the “AUC0–∞ ratio of geometric means (90%CI)” value [3, 10] was 122.1 (93.6–159.3) %. The “CL/F ratio of geometric means (90%CI)” value [3, 10] was 81.9 (62.8–106.8) %, the “Cmax ratio of geometric means (90%CI)” value [3, 10] was 87.5 (69.8–109.7) % and the “Vz/F ratio of geometric means (90%CI)” value [3, 10] was 103.2 (79.0–134.8) %. For the same molecule, the “AUC0–∞ higher relative to healthy matched subjects” value [3, 11] was “≈ 22%”, the “Cmax lower relative to healthy matched subjects” value [3, 11] was “≈ 13%” and the “Tmax median difference (90%CI)” value ([3]; apremilast, severe renal impaired vs healthy matched) was 0.00 (‐1.5 to 1.5) P > .9999 h. The “Vz/F ratio of geometric means” value ([3]; apremilast, severe renal impaired/healthy matched, 90%CI not calculated) was 67.35 (NC) %, the “AUC0–∞ ratio of geometric means (90%CI)” value [3, 12] was 188.5 (132.5–268.0) % and the “CL/F ratio of geometric means (90%CI)” value [3, 12] was 53.10 (37.3–75.4) %. The “Cmax ratio of geometric means (90%CI)” value [3, 12] was 141.6 (102.9–194.8) %, the VZ/F decreased [3, 13] was roughly 32.7% and the t1/2 prolonged [3, 13] was “≈ 27%”. For the same molecule, the “t1/2 geometric mean difference” value ([3]; apremilast) was 2.485 ^d (NC) h, the “AUC0–∞ higher compared with healthy matched subjects” value [3, 14] was 88.5% and ≈ 89% and the “Cmax higher compared with healthy matched subjects” value [3, 14] was 41.6%. The “apparent clearance relative to that of healthy matched subjects” value [3, 14] was “≈ 53%”, the “effect of hepatic impairment on pharmacokinetic profile” value [4] was “largely unaffected” and the “deaths or AEs leading to discontinuation” value (Safety monitoring; both studies) was “No deaths or AEs leading to discontinuation occurred”. The overall safety finding (Safety monitoring; both studies, single oral 30-mg dose) was “no unexpected AEs or safety signals”, the “subjects with AEs considered possibly related to study medication or procedures” value (Safety monitoring; healthy matched group of severe study) was 2 and the “subjects reporting AEs” value (Safety monitoring; healthy matched group of severe study (n = 8)) was 2. The “subjects with AEs suspected to be related to study medication or procedures” value (“subjects with AEs suspected” for short) (Safety monitoring; healthy matched groups of mild and moderate study) was 3, the “subjects reporting AEs” value (Safety monitoring; healthy matched groups of mild and moderate study (n = 16)) was 5 and the “subjects with AEs suspected” value (Safety monitoring; mild renal impairment group) was 2. The “subjects reporting AEs” value (Safety monitoring; mild renal impairment group (n = 8)) was 2, the “subjects with AEs suspected” value (Safety monitoring; moderate renal impairment group) was 1 and the “subjects reporting AEs” value (Safety monitoring; moderate renal impairment group (n = 8)) was 2. The “subjects with AEs considered possibly related to study medication or procedures” value (Safety monitoring; severe renal impairment group) was 3, the “subjects reporting AEs” value (Safety monitoring; severe renal impairment group (n = 8)) was 4 and the “disease effect of PsA: slower clearance” value [5] was “≈ 36%”.

In the case of `CCOc1cc([C@@H](CS(C)(=O)=O)N2C(=O)c3cccc(NC(C)=O)c3C2=O)ccc1O[C@@H]1O[C@H](C(=O)O)[C@@H](O)[C@H](O)[C@H]1O` [M12, O‐desmethyl apremilast glucuronide], the “share of the circulating radioactivity” value ([2]; after a single oral dose of [14C]apremilast) is listed as 39%, the “AUC0–∞ ratio of geometric means (90%CI)” value [3, 15] is listed as 129.6 (99.5–168.8) % and the “Cmax ratio of geometric means (90%CI)” value [3, 15] is listed as 130.8 (91.7–186.6) %. For the same molecule, the “AUC0–∞ ratio of geometric means (90%CI)” value [3, 16] was 161.4 (122.8–212.3) %, the “Cmax ratio of geometric means (90%CI)” value [3, 16] was 116.9 (81.9–166.8) % and the “Tmax median difference (90%CI)” value ([3]; M12, severe renal impaired vs healthy matched) was 6.25 (2.975–11.0) h. For the same molecule, the “AUC0–∞ ratio of geometric means (90%CI)” value [3, 17] was 291.7 (204.3–416.4) %, the “Cmax ratio of geometric means (90%CI)” value [3, 17] was 142.9 (106.3–192.1) % and the “t1/2 geometric mean difference” value ([3]; M12) was 10.498 ^d (NC) h. The “AUC0–∞ higher than in healthy matched subjects” value [3, 18] was 29.6%, the “Cmax higher than in healthy matched subjects” value [3, 18] was 30.8% and the “AUC0–∞ higher than in healthy matched subjects” value [3, 19] was 61.4%. The “Cmax higher than in healthy matched subjects” value [3, 19] was 16.9%, the “Tmax delayed compared with healthy matched subjects” value ([3]; M12, subjects with renal impairment (severe study), P ≤ .05) was “≈ 6.25 hours” and the “increase in AUC0–∞ vs healthy matched subjects” value [3, 20] was 191.7%. For the same molecule, the “increase in Cmax vs healthy matched subjects” value [3, 20] was 42.9%, the pharmacological activity [6] was “pharmacologically inactive” and the “geometric mean renal clearance” value ([7]; healthy subjects matched with subjects with mild renal impairment) was 3.67 L/h. The “geometric mean renal clearance” value ([7]; healthy subjects matched with subjects with moderate renal impairment) was 3.02 L/h, the renal clearance decreased ([7]; subjects with mild or moderate renal impairment) was “≈ 40%” and the “geometric mean renal clearance” value ([7]; subjects with mild renal impairment, urine 0-72 h / plasma AUC 0-72 h) was 2.35 L/h. The “geometric mean renal clearance” value ([7]; subjects with moderate renal impairment) was 1.84 L/h.
